Data on eight compounds can be found in ChEMBL document CHEMBL3351978, “Optimization of 1,2,4-Triazolopyridines as Inhibitors of Human 11β-Hydroxysteroid Dehydrogenase Type 1 (11β-HSD-1)” (ACS Med Chem Lett, 2014).

Data set [1] deals with HEK293-EBNA. Briefly: Inhibition of cynomolgus monkey recombinant 11beta-HSD-1 expressed in HEK293 EBNA cells using [3H]-cortisone and NADPH by scintillation proximity assay. It is filed as cell-based. Conditions: Macaca fascicularis. (SPA uses beads or plates that emit light when radiolabelled molecules are held near them.)
Data set [2] can be described thus: Stability in mouse microsomes assessed as parent compound remaining after 30 mins. It is filed as ADME, Microsome. The settings on record: read-out: Stability.
Data set [3] in a line: Stability in […] monkey microsomes assessed as parent compound remaining after 30 mins. It is filed as ADME, Macaca fascicularis, Microsome. Conditions: read-out: Stability.
Data set [4] in a line: Cmax in Balb/C mouse at 3.5 mg/kg, po. It is filed as ADME, organism-based. The settings on record: in vivo. Further details: dose 3.5 mg/kg, route oral. An outline of the steps:
(§1)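 Male Balb/C mice were given a single oral dose of 3.5 mpk in 0.5% methocel/0.1% Tween-80 in water.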

The nature of data set [5]: Tmax in Balb/C mouse at 3.5 mg/kg, po. It is filed as ADME, organism-based. Further details: dose 3.5 mg/kg, route oral. The settings on record: in vivo. An outline of the steps: as §1
Data set [6] is described as follows: AUC (0 to 8 hrs) in Balb/C mouse at 3.5 mg/kg, po. Also on record: time < 8 hr, dose 3.5 mg/kg, route oral. It is filed as ADME, organism-based. Conditions: plasma. An outline of the steps:
as §1

A short description of data set [7]: Stability in human microsomes assessed as parent compound remaining after 30 mins. It is filed as ADME, Microsome. Conditions: read-out: Stability.
Data set [8] can be described thus: Stability in rat microsomes assessed as parent compound remaining after 30 mins. It is filed as ADME, Microsome. Conditions: read-out: Stability.
A short description of data set [9]: Solubility at pH 7.4. It is filed as physicochemical. Conditions: buffer.

≈ marks a conversion by molar mass, not a printed value. Calls of active or inactive are those of the source. The rule behind the calls is not given here.

As for `Cc1cccn2c(C3(c4ccc(Cl)cc4)CC3)nnc12`, in data set [1], the inhibition result is “Active”.

Regarding `Clc1ccc(C2(c3nnc4c(OC5CCCCC5)cccn34)CC2)cc1`, the inhibition result in data set [1] is “inactive”.

As usually defined, the Cmax is the maximum level reached in the sampled fluid or tissue. Usually Tmax stands for the time from dosing to the highest level. Broadly, the AUC(0-t) is exposure summed from dosing to a finite time, without extrapolation to infinity. In general, solubility refers to the dissolved amount per volume that the medium holds. For the compound `Clc1ccc(C2(c3nnc4c(C5CC5)cccn34)CC2)cc1`, the remaining at 0.5 h in [2], in data set [3], in data set [7] and in data set [8] was 100% throughout. This compound also gave a Cmax in data set [4] of 2500 nM. In data set [5], the Tmax was found to be 1 h. The compound also showed an AUC(0-t) at 8 h in data set [6] of 5.6 µM·h. The inhibition entry in data set [1] is “Active”. In [9], the solubility amounted to 76 µg/mL (≈ 245 µM).

On to `Clc1ccc(C2(c3nnc4c(OC5CCOCC5)cccn34)CC2)cc1`, for which, in [1], the inhibition entry is “Active”.

In the case of `CC(C)c1cccn2c(C3(c4ccc(Cl)cc4)CC3)nnc12`, in data set [1], the inhibition result is “Active”.

As to `Clc1ccc(C2(c3nnc4c(OCC5CC5)cccn34)CC2)cc1`, in data set [1], the inhibition result is “Active”.

Consider `Clc1ccc(C2(c3nnc4c(C5CCC5)cccn34)CC2)cc1`, for which, in data set [1], the inhibition entry is “Active”.

Take `Clc1ccc(C2(c3nnc4c(OC5CCC5)cccn34)CC2)cc1`: the inhibition entry in data set [1] was “Active”.
